Laboratory results: paper PMC5496795 (Clinical cancer research : an official journal of the …, 2017)

Assays:
PC-3 xenografts = test: Combination therapy, tumor growth of PC-3 xenografts; assay type: in vivo, athymic nude male mice; conditions: PC-3 tumor bearing animals
Summary of the method: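 PC-3 cells (5 ×10⁶ in 1:1 media/Matrigel) were implanted in the shoulder of 6–8-week-old males. At about 100 mm³ the mice were randomised to four arms: sham (i.v. saline plus illumination), VTP, radiolabelled peptide (14.8 MBq retro-orbital i.v.), or both. For VTP, 4 h after the peptide, the photosensitizer (9 mg/kg, i.v. bolus, in 5% dextran) was followed immediately by 10 min of 755 nm laser to the tumour plus a 1 mm rim. Tumours were measured by caliper twice weekly to 34 days.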

PC-3 tumors = test: Histology/IHC of PC-3 tumors; assay type: in vivo, athymic nude male mice
Summary of the method: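 PC-3 xenograft tumours were taken after treatment, fixed in 10% buffered formalin, paraffin-embedded and cut at 5 micron. Sections were stained with anti-mouse CD31 antibody for vessel density and by TUNEL for cell death. VTP was an i.v. photosensitizer (9 mg/kg) followed immediately by 10 min of 755 nm laser illumination of the tumour area.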

[1] = system: localized prostate cancer; conditions: published trial data in localized prostate cancer; ref not given; cited from earlier work
[2] = system: GRPr-expressing prostate cancer xenografts; conditions: in vivo; cited from earlier work

Compound | Animals remaining tumor free at 34 days post treatment (PC-3 xenografts) | Vessel density in PC-3 tumors (IHC anti-CD31) (PC-3 tumors; 24 hours post VTP treatment, compared to control tumors) | TUNEL staining of tumors (cell death) (PC-3 tumors; PC-3 tumors, post VTP treatment) | Cases with absent evidence of cancer (local tumor ablation) [1] [%] | Fraction of delivered radioactivity washed out at 24 hours p.i. [2] | Time of optimal tumor uptake post injection [2] [h]
CC[C@H]1c2cc3[n-]c(c(CC(=O)OC)c4nc(cc5[n-]c(cc(n2)[C@@H]1C)c(C(C)=O)c5C)[C@@H](C)[C@@H]4CCC(=O)[O-])c(C(=O)NCCS(=O)(=O)[O-])c3C.[H+].[H+].[Pd+2] [VTP] | 2/12 | markedly reduced vessel density | stained positive | 80 | – | –
^111In-DOTA-PEG4-D-Phe-Gln-Trp-Ala-Val-Gly-His-Sta-Leu-NH2 [^111In-DOTA-AR] | – | – | – | – | about 2/3 | 1 to 4
